HSP90 inh: HSP90 inhibitors, primary screen, cell lysate, luminescence. Heat shock protein HSP 90 (rabbit reticulocyte lysate; luciferase refolding). Rabbit reticulocyte lysate, luciferase refolding luminescence, 3 h. inhibition, % at 5.6 µM. 290,000 compounds, 0.91% hits;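 active = inhibition above the screen-wide mean plus 3 SD, computed separately per campaign, cut at about 16% in these data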;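 note: 0% = DMSO wells and 100% = 60 µM geldanamycin wells; inhibitors lower the luminescence because luciferase stays unfolded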
SENP8 block-1: SENP8 protease inhibitors, primary screen, biochemical, luminescence; Sentrin-specific protease 8 (Homo sapiens), Q96LD8; purified SENP8, Z-RLRGG-aminoluciferin cleavage; inhibition, % at 10 µM; 330,000 compounds, 1.2% hits; AID 2540, 2010; in the data active = inhibition above about 50%
SENP6 inh: SENP6 protease inhibitors, primary screen, biochemical, luminescence, uHTS; Sentrin-specific protease 6 (Homo sapiens), Q9GZR1; Recombinant SENP6 catalytic domain, aminoluciferin luminescence; inhibition, % at 10 µM; 330,000 compounds, 1.8% hits;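 active = inhibition above about 50% at the single tested dose, limit read from the data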;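 note: plate controls were DMSO wells with enzyme for no effect and DMSO wells lacking enzyme for full effect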
SENP7 block: SENP7 protease inhibitors, primary screen, biochemical, luminescence, uHTS. Sentrin-specific protease 7 (Homo sapiens), Q9BQF6. recombinant SENP7, Z-RLRGG-aminoluciferin luminescence, 40 min. inhibition, % at 5 µM. 330,000 compounds, 1.5% hits. AID 434973, 2010;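 active = inhibition above about 50% at the single test dose, limit read from the data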;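 note: plate controls were DMSO with enzyme for no effect and no enzyme buffer wells for full effect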
Target sequence (Q9BQF6 706-1050 limits assumed): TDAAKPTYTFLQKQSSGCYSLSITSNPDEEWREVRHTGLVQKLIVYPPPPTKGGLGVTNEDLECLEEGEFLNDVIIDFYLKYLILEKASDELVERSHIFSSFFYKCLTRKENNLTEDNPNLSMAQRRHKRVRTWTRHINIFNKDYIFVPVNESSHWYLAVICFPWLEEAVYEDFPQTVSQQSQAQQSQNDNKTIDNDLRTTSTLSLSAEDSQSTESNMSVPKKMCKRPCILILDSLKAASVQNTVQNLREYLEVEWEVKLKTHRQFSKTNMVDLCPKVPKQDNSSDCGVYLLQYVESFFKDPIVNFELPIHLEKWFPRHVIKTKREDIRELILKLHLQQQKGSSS
SENP1 FRET inh: human SENP1 catalytic domain inhibitors, primary screen, biochemical, FRET, uHTS | Sentrin-specific protease 1 (Homo sapiens), Q9P0U3 | recombinant SENP1 catalytic domain, CyPet-SUMO1-YPet FRET cleavage | inhibition, % at 10 µM | 360,000 compounds, 0.21% hits | AID 624204, 2012;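 active = inhibition at least 30% at 10 µM, raw YFP signal under a set limit, fluorescence ratio 0.5 to 1.5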;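 note: 0% = enzyme with DMSO and 100% = no enzyme wells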
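Material: hSENP1 catalytic domain, recombinant; medium: Tris pH 8 with BME, BSA, NP40 and catalase; compound: single concentration of 10 µM compound, 0.5% DMSO final; technique: FRET read of cyan and yellow fluorescence; timing: 50 min enzyme reaction, room temperature, light-protected; reagent: SFCypet-SUMO1-SFYpet substrate at 25 nM; control set: no-enzyme low, enzyme-DMSO high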
SENP8 block-2: human SENP8 protease inhibitors, primary screen, biochemical, fluorescence, Nedd8 protein substrate, uHTS; inhibition, % at 20 µM; 360,000 compounds, 0.64% hits; recombinant SENP8; in the data active = inhibition mostly above about 40%, no sharp cut-off; inactive = mostly below about 27%
SENP8 confirm: SENP8 protease inhibitors, retest, confirmation, biochemical, luminescence, single concentration | shares compounds with SENP7 block | Recombinant SENP8, Z-RLRGG-aminoluciferin luminescence, 60 min | inhibition, % at 12.5 µM | 6,200 compounds, 40% hits | AID 488912, 2010;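 active = mean inhibition across replicates above about 50%, limit read from the data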
SENP6 confirm: SENP6 protease inhibitors, confirmation, biochemical, luminescence, single concentration; shares compounds with SENP7 block; AID 488915, 2010; recombinant SENP6, Z-RLRGG-aminoluciferin luminescence; inhibition, % at 12.5 µM; 6,200 compounds, 58% hits
SENP7 conf: SENP7 protease inhibitors, retest, confirmation, biochemical, luminescence, single concentration; shares compounds with SENP7 block; recombinant SENP7, Z-RLRGG-aminoluciferin luminescence, 40 min; inhibition, % at 12.5 µM; 6,200 compounds, 69% hits; AID 488917, 2010
Casp3 SENP sel: caspase-3 protease inhibitors, confirmation, selectivity assay for SENP inhibitor project, biochemical, single concentration; shares compounds with SENP7 block; purified caspase-3, Z-DEVD-aminoluciferin luminescence, 60 min; inhibition, % at 12.5 µM; 6,200 compounds, 60% hits;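 active = mean inhibition above about 50%, limit read from the data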;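 note: plate controls were enzyme with DMSO for no effect and wells without caspase-3 for full effect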
Target sequence (P42574 28-227 limits assumed): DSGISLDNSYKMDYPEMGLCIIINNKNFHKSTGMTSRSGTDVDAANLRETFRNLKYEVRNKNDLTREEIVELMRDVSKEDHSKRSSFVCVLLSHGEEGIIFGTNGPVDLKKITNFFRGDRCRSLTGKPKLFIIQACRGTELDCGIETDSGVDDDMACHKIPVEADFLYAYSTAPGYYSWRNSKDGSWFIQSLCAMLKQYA
SENP luc ctr: luminescence interference (SENP counter-screen); Pre-incubated SENP8/Z-RLRGG-aminoluciferin, luciferase luminescence interference; AID 488919; shares compounds with SENP7 block; inhibition, % at 12.5 µM; 6,200 compounds, 39% hits;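 active = mean inhibition above about 50% when retested at one dose, limit read from the data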;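 note: plate controls were DMSO wells with completed reaction for no effect and substrate without enzyme for full effect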
* marks the source's active call; other numbers are inactive results; x = no result given. An excerpt weighted towards active compounds, which were near 2.9% of everything screened.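 Rule for the calls, unless noted: active = mean inhibition above about 50% in the one-dose retest (limit read from the data); inactive = the rest.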

SMILES	HSP90 inh	SENP8 block-1	SENP6 inh	SENP7 block	SENP1 FRET inh	SENP8 block-2	SENP8 confirm	SENP6 confirm	SENP7 conf	Casp3 SENP sel	SENP luc ctr
COCCn1c(C)cc(C(=O)CSc2nc3ccccc3o2)c1C	1	-14	-26	7	-3	18	x	x	x	x	x
CCOC(=O)C1CCN(c2ncnc3c2oc2ccccc23)CC1	-1	-1	-15	0	0	-34	x	x	x	x	x
CNC(=O)N/N=C(\N)c1ccccn1	-1	-4	-14	-5	0	3	x	x	x	x	x
Cc1noc(C)c1C(=O)OCC(=O)c1cc(C)n(Cc2ccccc2Cl)c1C	-2	4	68*	26	4	8	2	10	45	30	14
Cc1cc(OC(C)C(=O)NC(Cc2c[nH]c3ccc(O)cc23)C(=O)O)c2c(C)c(C)c(=O)oc2c1 (stereo not given)	-7	-8	-3	11	-1	-4	x	x	x	x	x
C/C(Cl)=C\Cn1c(O)c(N=NC(N)=S)c2cc(Br)ccc21	-5	-9	-13	-4	5	17	x	x	x	x	x
Cc1nc2cc(-c3ccccc3)sc2c(=O)n1N	49*	96*	96*	99*	2	-9	98*	99*	102*	98*	97*
CCn1c(SCC(=O)Nc2ccccc2OC)nc(O)cc1=O	-7	8	-3	-3	0	23	x	x	x	x	x
CC(=O)Nc1ccc(OCc2ccc3c(c2)OCO3)cc1	3	68*	82*	85*	2	16	75*	74*	93*	88*	51*
N/C(=N\OC(=O)c1cccc(Br)c1)c1ccncc1	1	5	-12	21	2	-9	x	x	x	x	x
CN(Cc1ccccc1)c1nc2c(c(=O)[nH]c(=O)n2C)n1CCSc1ncccn1	-3	x	x	x	x	x	x	x	x	x	x
O=c1sc2ccccc2c(N2CCOCC2)c1[N+](=O)[O-]	8	22	57*	-1	2	6	16	6	50*	70*	55*
N=c1oc2ccc(Br)cc2cc1C(=O)NCc1ccccc1	-1	1	-13	-2	-9	-3	x	x	x	x	x
Cc1ccc(C(=O)COC(=O)c2ccc(Cl)c(N)c2)s1	x	54*	66*	56*	1	-17	50*	48	84*	46	49
N#Cc1c(NC(=O)c2ccc(Br)o2)n(-c2ccccc2)c2nc3ccccc3nc12	15	93*	14	77*	-35	-429	33	90*	82*	3	7
COCc1cc(C)n(CC(=O)Nc2ccc3c(c2)OCO3)c(=O)c1C#N	2	-3	6	1	1	9	x	x	x	x	x
COC(=O)c1sc(-c2cccs2)cc1N	4	3	3	-5	-10	-345	x	x	x	x	x
Cn1c(/C=N/Nc2nc3ccccc3[nH]2)nc2ccccc21	9	60*	83*	74*	0	16	62*	59*	82*	52*	15
Cc1[nH]n(C2=NCCS2)c(=O)c1N=Nc1cccc(C(F)(F)F)c1	3	19	74*	31	2	30	35	30	26	48	4
Cc1nc(NC(=O)COc2ccccc2)sc1C(=O)Nc1cccc(Cl)c1	4	2	-2	47	2	-40	x	x	x	x	x
Cc1ccc2nc(-c3cccc(NC(=O)c4ccco4)c3)[nH]c2c1	6	87*	92*	95*	-1	-33	2	93*	101*	89*	92*
O=C(Nc1nnc(-c2ccco2)s1)c1ccccc1	14	50	68*	0	-10	-236	16	54*	85*	77*	28
Cc1c(-c2ccc(Br)cc2)nc2ccccn12	-4	88*	96*	90*	0	-337	-20	88*	100*	88*	89*
COc1ccccc1C(=O)Nc1ccc2c(c1)CCCN2C(=O)c1cccs1	0	47	54*	55*	2	3	66*	64*	84*	65*	58*
CCN(CC)c1ccc(/C=N/N2C(=O)c3ccccc3C2=O)cc1	1	33	63*	45	-1	-4	-6	16	-5	-1	-1
SMILES	HSP90 inh	SENP8 block-1	SENP6 inh	SENP7 block	SENP1 FRET inh	SENP8 block-2	SENP8 confirm	SENP6 confirm	SENP7 conf	Casp3 SENP sel	SENP luc ctr
CC(C)(C)c1ccc(C(=O)C2CCCN(C(=O)c3ccccn3)C2)cc1 (stereo not given)	3	2	5	102*	1	5	-9	-7	-10	0	4
O=C(Nc1ccc(C(=O)N2CCCCC2)cc1)C1=CSCCO1	8	68*	79*	81*	1	4	78*	74*	91*	91*	77*
COc1ccc(N(CC(=O)N2CCN(C)CC2)S(=O)(=O)c2ccccc2)cc1	4	-1	-5	7	2	9	x	x	x	x	x
O=C(c1ccc(F)cc1)c1ccc(N2CCCCC2)cc1	4	-2	18	-7	-6	-64	x	x	x	x	x
CCOC(=O)C1=CC[C@@H](c2ccccc2)N(S(=O)(=O)c2ccc(C)cc2)[C@H]1C#N	x	x	x	x	2	4	x	x	x	x	x
O=C(Nc1ccc(C(=O)N2CCCC2)cc1)c1ccc2c(c1)OCO2	1	80*	87*	91*	0	2	83*	86*	99*	96*	89*
